The values below come from ChEMBL document CHEMBL1154632, “Synthesis and antimicrobial activity of 7-(2-substituted phenylthiazolidinyl)-benzopyran-2-one derivatives” (2010).

For experiment [1], the system named is Escherichia coli. Briefly: Antibacterial activity against Escherichia coli NCIM 2666 at 100 ug/ml by agar cup plate method. The experiment is classed as functional. The following applies: for zone of inhibition at 100 µg/mL: read-out: IZ. The essentials:
(§1)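 Agar cup plate assay. Strains were obtained from NCL Pune, India, and test compounds were dissolved in DMF. Values are reported as mean (SEM).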

In experiment [2] the test system is Penicillium roqueforti. Briefly: Antifungal activity against Penicillium roqueforti NCIM 712 at 100 ug/ml by agar cup plate method. The experiment is classed as functional. The following applies: for zone of inhibition at 100 µg/mL: read-out: IZ. The essentials:
as §1

Experiment [3] deals with Aspergillus niger. Briefly: Antifungal activity against Aspergillus niger NCIM 813 at 100 ug/ml by agar cup plate method. Type of experiment: functional. Particulars: for zone of inhibition at 100 µg/mL: read-out: IZ. The essentials:
as §1

Experiment [4] deals with Staphylococcus aureus. Nature of the experiment: Antibacterial activity against Staphylococcus aureus NCIM 2602 at 100 ug/ml by agar cup plate method. Particulars: read-out: IZ.
The subject of experiment [5] is Delftia acidovorans. Briefly: Antibacterial activity against Pseudomonas desmolytica NCIM 2028 at 100 ug/ml by agar cup plate method. Type of experiment: functional. The following applies: for zone of inhibition at 100 µg/mL: read-out: IZ. The essentials: as §1
Experiment [6] deals with Bacillus subtilis. Briefly: Antibacterial activity against Bacillus subtilis NCIM 2613 at 100 ug/ml by agar cup plate method. The following applies: read-out: IZ.
Experiment [7] relates to Escherichia coli. Briefly: microbe, parasite or virus in culture. The following applies: NCIM 2666, read-out: IZ.
Experiment [8] concerns Staphylococcus aureus. Nature of the experiment: microbe, parasite or virus in culture. Particulars: Bacillus subtilis, NCIM 2613, read-out: IZ.
Experiment [9] deals with Delftia acidovorans. Briefly: Antibacterial activity against Pseudomonas desmolytica NCIM 2028 at 50 ug/ml by agar cup plate method. The experiment is classed as functional. Particulars: read-out: IZ. The essentials:
as §1

Experiment [10] concerns Bacillus subtilis. Briefly: microbe, parasite or virus in culture. The following applies: Staphylococcus aureus, NCIM 2602, read-out: IZ.
In experiment [11] the test system is Penicillium roqueforti. Nature of the experiment: Antifungal activity against Penicillium roqueforti NCIM 712 at 50 ug/ml by agar cup plate method. The experiment is classed as functional. The following applies: read-out: IZ. The essentials:
as §1

Experiment [12] deals with Aspergillus niger. Briefly: Antifungal activity against Aspergillus niger NCIM 813 at 50 ug/ml by agar cup plate method. The experiment is classed as functional. The following applies: read-out: IZ. The essentials: as §1

The source made the active and inactive calls. The rule behind the calls is not given here.

Regarding `Cc1cc(=O)oc2cc(/N=C/c3cccc([N+](=O)[O-])c3)ccc12`, the zone of inhibition at 100 µg/mL with Escherichia coli [1] was 9 mm; with Penicillium roqueforti [2], 4 mm; in the experiment with Staphylococcus aureus [4], 15 mm; in the experiment with Delftia acidovorans [5], 10 mm; in the experiment on Bacillus subtilis [6], 20 mm. The “inhibition zone (IZ)” value in the experiment on Aspergillus niger [3] was “inactive”.

As for `Cc1cc(=O)oc2cc(/N=C/c3ccccc3O)ccc12`, the “inhibition zone (IZ)” value in the experiment on Escherichia coli [1] and in the experiment with Delftia acidovorans [5] was “inactive” in each case. The zone of inhibition at 100 µg/mL with Penicillium roqueforti [2] amounted to 10 mm; in the experiment with Aspergillus niger [3], 6 mm; with Staphylococcus aureus [4], 3 mm; in the experiment with Bacillus subtilis [6], 7 mm.

As to `O=C(O)c1cn(C2CC2)c2cc(N3CCNCC3)c(F)cc2c1=O` [CIPROFLOXACIN], the zone of inhibition at 50 µg/mL in the experiment on Escherichia coli [7] worked out at 30 mm; with Staphylococcus aureus [8], 18 mm; in the experiment with Delftia acidovorans [9], 18 mm; in the experiment on Bacillus subtilis [10], 25 mm.

Take `Cc1cc(=O)oc2cc(/N=C/c3ccc(O)cc3)ccc12`: the “inhibition zone (IZ)” value in the experiment on Escherichia coli [1] and in the experiment with Delftia acidovorans [5] was “inactive” in each case. The zone of inhibition at 100 µg/mL with Penicillium roqueforti [2] is 8 mm; in the experiment on Aspergillus niger [3] it was 6 mm; in the experiment on Staphylococcus aureus [4] it was 4 mm; in the experiment with Bacillus subtilis [6] it was 10 mm.

On to `Cc1cc(=O)oc2cc(/N=C/c3ccc(N(C)C)cc3)ccc12`, for which the zone of inhibition at 100 µg/mL in the experiment with Escherichia coli [1] stood at 8 mm; in the experiment on Staphylococcus aureus [4], 6 mm; with Delftia acidovorans [5] it was 8 mm; in the experiment with Bacillus subtilis [6] it was 14 mm. In addition, the “inhibition zone (IZ)” value in the experiment with Penicillium roqueforti [2] and in the experiment on Aspergillus niger [3] was “inactive” in each case.

On to `Cc1cc(=O)oc2cc(N3C(=O)CSC3c3ccccc3)ccc12` (centres undefined), for which the zone of inhibition at 100 µg/mL in the experiment with Escherichia coli [1] was 2 mm; in the experiment on Penicillium roqueforti [2] it was 13 mm; with Aspergillus niger [3], 8 mm; in the experiment on Staphylococcus aureus [4], 12 mm; in the experiment on Delftia acidovorans [5], 14 mm; in the experiment on Bacillus subtilis [6], 19 mm.

As for `Cc1ccc(C2SCC(=O)N2c2ccc3c(C)cc(=O)oc3c2)cc1` (centres undefined), the zone of inhibition at 100 µg/mL in the experiment on Escherichia coli [1] worked out at 20 mm; in the experiment on Penicillium roqueforti [2], 6 mm; in the experiment on Aspergillus niger [3], 3 mm; with Staphylococcus aureus [4], 6 mm; in the experiment on Delftia acidovorans [5], 15 mm; in the experiment on Bacillus subtilis [6], 8 mm.

With `COc1cccc(C2SCC(=O)N2c2ccc3c(C)cc(=O)oc3c2)c1` (centres undefined), the zone of inhibition at 100 µg/mL in the experiment with Escherichia coli [1] was determined as 12 mm; in the experiment with Penicillium roqueforti [2] it was 20 mm; with Aspergillus niger [3], 13 mm; in the experiment on Staphylococcus aureus [4], 10 mm; in the experiment on Delftia acidovorans [5], 9 mm; in the experiment with Bacillus subtilis [6], 17 mm.

Consider `Cc1ccc(/C=N/c2ccc3c(C)cc(=O)oc3c2)cc1`, for which the zone of inhibition at 100 µg/mL was 10 mm in the experiment with Escherichia coli [1]; 7 mm with Penicillium roqueforti [2]; 3 mm in the experiment with Aspergillus niger [3]; 7 mm in the experiment on Staphylococcus aureus [4]; 11 mm in the experiment on Delftia acidovorans [5]; 9 mm in the experiment with Bacillus subtilis [6].

For `Cc1cc(=O)oc2cc(N3C(=O)CSC3c3ccc(N(C)C)cc3)ccc12` (centres undefined), the zone of inhibition at 100 µg/mL in the experiment on Escherichia coli [1] was determined as 10 mm; in the experiment with Staphylococcus aureus [4], 5 mm; with Delftia acidovorans [5], 7 mm; in the experiment with Bacillus subtilis [6] it was 13 mm. The “inhibition zone (IZ)” value in the experiment on Penicillium roqueforti [2] and in the experiment on Aspergillus niger [3] was “inactive” in each case.

In the case of `Cc1cc(=O)oc2cc(N3C(=O)CSC3c3ccc(Cl)cc3Cl)ccc12` (centres undefined), the zone of inhibition at 100 µg/mL in the experiment with Escherichia coli [1] is 15 mm; with Penicillium roqueforti [2], 8 mm; with Aspergillus niger [3], 6 mm; in the experiment on Staphylococcus aureus [4] it was 7 mm; with Delftia acidovorans [5] it was 11 mm; in the experiment on Bacillus subtilis [6], 10 mm.

As for `Cc1cc(=O)oc2cc(/N=C/c3ccc(Cl)cc3Cl)ccc12`, the zone of inhibition at 100 µg/mL in the experiment with Escherichia coli [1] was determined as 14 mm; in the experiment with Penicillium roqueforti [2] it was 9 mm; in the experiment with Aspergillus niger [3], 7 mm; with Staphylococcus aureus [4] it was 5 mm; in the experiment on Delftia acidovorans [5] it was 13 mm; in the experiment with Bacillus subtilis [6], 12 mm.

In the case of `Cc1cc(=O)oc2cc(/N=C/c3ccccc3)ccc12`, the zone of inhibition at 100 µg/mL with Escherichia coli [1] is 13 mm; in the experiment with Penicillium roqueforti [2], 11 mm; in the experiment on Aspergillus niger [3], 9 mm; in the experiment on Staphylococcus aureus [4] it was 11 mm; in the experiment on Delftia acidovorans [5] it was 10 mm; in the experiment with Bacillus subtilis [6], 10 mm.

Consider `Cc1cc(=O)oc2cc(N3C(=O)CSC3c3ccc(O)cc3)ccc12` (centres undefined), for which the “inhibition zone (IZ)” value in the experiment with Escherichia coli [1] and in the experiment with Delftia acidovorans [5] was “inactive” in each case. For the same compound, the zone of inhibition at 100 µg/mL in the experiment on Penicillium roqueforti [2] was 9 mm; with Aspergillus niger [3] it was 5 mm; with Staphylococcus aureus [4], 4 mm; in the experiment with Bacillus subtilis [6], 9 mm.

As for `Cc1cc(=O)oc2cc(/N=C/c3ccc(F)cc3)ccc12`, the zone of inhibition at 100 µg/mL in the experiment with Escherichia coli [1] came to 14 mm; with Penicillium roqueforti [2], 5 mm; in the experiment on Staphylococcus aureus [4], 16 mm; in the experiment with Delftia acidovorans [5], 12 mm; in the experiment with Bacillus subtilis [6], 17 mm. The “inhibition zone (IZ)” value in the experiment on Aspergillus niger [3] is “inactive”.

In the case of `COc1ccc(C2SCC(=O)N2c2ccc3c(C)cc(=O)oc3c2)cc1` (centres undefined), the zone of inhibition at 100 µg/mL in the experiment with Escherichia coli [1] is 8 mm; in the experiment on Penicillium roqueforti [2], 17 mm; in the experiment on Aspergillus niger [3], 11 mm; with Staphylococcus aureus [4] it was 16 mm; with Bacillus subtilis [6], 21 mm. Further, the “inhibition zone (IZ)” value with Delftia acidovorans [5] was “inactive”.

On to `Cc1cc(=O)oc2cc(N3C(=O)CSC3c3ccco3)ccc12` (centres undefined), for which the figures for the zone of inhibition at 100 µg/mL with Escherichia coli [1], in the experiment on Penicillium roqueforti [2] and in the experiment on Delftia acidovorans [5] were 13 mm, 5 mm and 6 mm, respectively. Further, the “inhibition zone (IZ)” value in the experiment on Aspergillus niger [3] was “inactive”.

In the case of `COc1ccc(/C=N/c2ccc3c(C)cc(=O)oc3c2)cc1`, the zone of inhibition at 100 µg/mL in the experiment on Escherichia coli [1] was 7 mm; in the experiment on Penicillium roqueforti [2] it was 14 mm; in the experiment on Aspergillus niger [3] it was 9 mm; with Staphylococcus aureus [4] it was 13 mm; with Bacillus subtilis [6] it was 21 mm. Moreover, in the experiment with Delftia acidovorans [5], the “inhibition zone (IZ)” value is “inactive”.

For the compound `COc1cccc(/C=N/c2ccc3c(C)cc(=O)oc3c2)c1`, the zone of inhibition at 100 µg/mL came out at 11 mm in the experiment with Escherichia coli [1]; 13 mm with Penicillium roqueforti [2]; 11 mm in the experiment on Aspergillus niger [3]; 9 mm with Staphylococcus aureus [4]; 8 mm in the experiment with Delftia acidovorans [5]; 13 mm with Bacillus subtilis [6].

On to `Cc1cc(=O)oc2cc(/N=C/c3ccco3)ccc12`, for which the zone of inhibition at 100 µg/mL with Escherichia coli [1] was 12 mm; in the experiment on Penicillium roqueforti [2], 6 mm; in the experiment with Delftia acidovorans [5], 7 mm. In the experiment with Aspergillus niger [3], the “inhibition zone (IZ)” value was “inactive”.

Turning to `Cc1cc(=O)oc2cc(N3C(=O)CSC3c3ccccc3O)ccc12` (centres undefined), the “inhibition zone (IZ)” value in the experiment with Escherichia coli [1] and in the experiment with Delftia acidovorans [5] was “inactive” throughout. The zone of inhibition at 100 µg/mL in the experiment on Penicillium roqueforti [2] was determined as 11 mm; with Aspergillus niger [3], 7 mm; in the experiment with Staphylococcus aureus [4] it was 4 mm; with Bacillus subtilis [6], 8 mm.

For `COC1=CC(=O)C[C@@H](C)[C@]12Oc1c(Cl)c(OC)cc(OC)c1C2=O` [GRISEOFULVIN], the zone of inhibition at 50 µg/mL turned out to be 2 mm in the experiment with Penicillium roqueforti [11] and 17 mm in the experiment with Aspergillus niger [12].

Turning to `Cc1cc(=O)oc2cc(N3C(=O)CSC3c3cccc([N+](=O)[O-])c3)ccc12` (centres undefined), the zone of inhibition at 100 µg/mL in the experiment on Escherichia coli [1] came to 10 mm; in the experiment with Penicillium roqueforti [2], 3 mm; with Staphylococcus aureus [4], 19 mm; in the experiment on Delftia acidovorans [5], 9 mm; in the experiment with Bacillus subtilis [6], 27 mm. The “inhibition zone (IZ)” value in the experiment with Aspergillus niger [3] is “inactive”.

As to `Cc1cc(=O)oc2cc(N3C(=O)CSC3c3ccc(F)cc3)ccc12` (centres undefined), the zone of inhibition at 100 µg/mL was determined as 18 mm in the experiment with Escherichia coli [1]; 19 mm in the experiment on Penicillium roqueforti [2]; 13 mm in the experiment with Aspergillus niger [3]; 20 mm in the experiment on Staphylococcus aureus [4]; 13 mm in the experiment on Delftia acidovorans [5]; 28 mm with Bacillus subtilis [6].
